Results from ChEMBL document CHEMBL2040751, “Discovery of PF-04449913, a Potent and Orally Bioavailable Inhibitor of Smoothened” (ACS Med Chem Lett, 2012).
Values after ≈ are worked out from the molar mass of the structure shown.

What was measured:
Protein smoothened = Protein smoothened (Mus musculus, UniProt P56726); assay: Inhibition of Smo in mouse C3H10T1/2 cells using human recombinant SHH assessed as effect on SMO/SHH transient transcriptional activation after 20 hrs by Gli-luciferase reporter assay; format: cell-based, C3H 10T1/2
Chain of Protein smoothened (P56726 whole entry): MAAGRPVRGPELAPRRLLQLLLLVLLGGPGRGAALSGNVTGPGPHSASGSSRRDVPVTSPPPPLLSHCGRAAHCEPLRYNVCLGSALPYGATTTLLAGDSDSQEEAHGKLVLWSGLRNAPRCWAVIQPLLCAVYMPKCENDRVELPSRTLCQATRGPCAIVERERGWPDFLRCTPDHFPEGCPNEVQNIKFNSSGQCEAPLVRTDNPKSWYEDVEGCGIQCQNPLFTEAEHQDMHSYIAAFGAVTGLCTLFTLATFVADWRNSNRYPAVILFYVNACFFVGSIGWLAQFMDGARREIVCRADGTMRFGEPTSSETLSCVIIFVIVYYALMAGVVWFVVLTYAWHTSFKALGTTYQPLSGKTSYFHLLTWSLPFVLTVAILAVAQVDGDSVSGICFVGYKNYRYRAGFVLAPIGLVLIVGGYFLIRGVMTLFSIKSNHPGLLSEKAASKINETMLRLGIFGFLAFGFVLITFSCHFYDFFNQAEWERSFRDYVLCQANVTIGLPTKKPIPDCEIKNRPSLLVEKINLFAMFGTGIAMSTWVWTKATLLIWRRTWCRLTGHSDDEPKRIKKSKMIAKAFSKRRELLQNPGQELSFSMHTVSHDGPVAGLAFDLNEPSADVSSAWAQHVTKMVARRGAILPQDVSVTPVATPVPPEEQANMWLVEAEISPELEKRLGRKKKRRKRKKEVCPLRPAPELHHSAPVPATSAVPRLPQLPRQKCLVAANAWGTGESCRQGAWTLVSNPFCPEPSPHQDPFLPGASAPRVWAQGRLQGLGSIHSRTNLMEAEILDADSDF

[1] = molecular target: Protein smoothened (Mus musculus) (UniProt P56726); assay: Potency ratio, ratio of IC50 for compound to IC50 for compound 1 in mouse C3H10T1/2 cells by SMO/SHH transient transcriptional activation based Gli-luciferase reporter assay; format: cell-based; conditions: C3H 10T1/2
Chain of Protein smoothened (Mus musculus) (P56726 whole entry): as above

[2] = Lipophilicity, log D of the compound; format: physicochemical; conditions: octanol/water
[3] = Fraction unbound in rat liver microsomes; format: ADME, Microsome
[4] = Fraction unbound in dog liver microsomes; format: ADME, Canis lupus familiaris, Microsome
[5] = Fraction unbound in human liver microsomes; format: ADME, Microsome
Cytochrome P450 1A2 = molecular target: T1, Cytochrome P450 1A2 (Homo sapiens, UniProt P05177); assay: Inhibition of CYP1A2; format: ADME
T1 sequence (P05177 whole entry): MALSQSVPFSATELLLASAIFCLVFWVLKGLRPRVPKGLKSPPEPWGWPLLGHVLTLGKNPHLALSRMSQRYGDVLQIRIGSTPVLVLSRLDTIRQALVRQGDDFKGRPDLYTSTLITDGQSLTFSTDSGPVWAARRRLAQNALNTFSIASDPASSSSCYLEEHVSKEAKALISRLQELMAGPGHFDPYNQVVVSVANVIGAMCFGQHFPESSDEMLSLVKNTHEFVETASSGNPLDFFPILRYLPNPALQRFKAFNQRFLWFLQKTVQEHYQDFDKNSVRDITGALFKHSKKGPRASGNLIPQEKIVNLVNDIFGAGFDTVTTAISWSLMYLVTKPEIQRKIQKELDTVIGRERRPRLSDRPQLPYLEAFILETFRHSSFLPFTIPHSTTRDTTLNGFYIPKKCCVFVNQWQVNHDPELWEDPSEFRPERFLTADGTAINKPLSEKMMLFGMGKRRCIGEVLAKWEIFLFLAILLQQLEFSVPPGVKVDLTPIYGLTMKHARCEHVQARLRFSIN

Cytochrome P450 2C8 = molecular target: T2, Cytochrome P450 2C8 (Homo sapiens, UniProt P10632); assay: Inhibition of CYP2C8; format: ADME
T2 sequence (P10632 whole entry): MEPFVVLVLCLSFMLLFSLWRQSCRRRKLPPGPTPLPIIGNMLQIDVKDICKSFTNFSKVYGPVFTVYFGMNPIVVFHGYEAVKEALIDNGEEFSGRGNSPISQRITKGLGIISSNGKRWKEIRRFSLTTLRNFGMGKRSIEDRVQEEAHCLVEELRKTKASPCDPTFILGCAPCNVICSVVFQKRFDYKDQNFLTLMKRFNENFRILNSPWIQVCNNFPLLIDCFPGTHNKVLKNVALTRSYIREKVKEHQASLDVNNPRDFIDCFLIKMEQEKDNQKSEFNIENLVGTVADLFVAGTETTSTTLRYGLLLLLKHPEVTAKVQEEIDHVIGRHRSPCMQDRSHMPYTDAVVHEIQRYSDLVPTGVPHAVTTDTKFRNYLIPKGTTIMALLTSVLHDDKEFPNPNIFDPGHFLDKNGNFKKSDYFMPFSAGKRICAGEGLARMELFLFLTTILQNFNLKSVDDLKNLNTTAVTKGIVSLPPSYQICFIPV

Cytochrome P450 2C9 = Cytochrome P450 2C9 (Homo sapiens, UniProt P11712); assay: Inhibition of CYP2C9; format: ADME
Chain of Cytochrome P450 2C9 (P11712 whole entry): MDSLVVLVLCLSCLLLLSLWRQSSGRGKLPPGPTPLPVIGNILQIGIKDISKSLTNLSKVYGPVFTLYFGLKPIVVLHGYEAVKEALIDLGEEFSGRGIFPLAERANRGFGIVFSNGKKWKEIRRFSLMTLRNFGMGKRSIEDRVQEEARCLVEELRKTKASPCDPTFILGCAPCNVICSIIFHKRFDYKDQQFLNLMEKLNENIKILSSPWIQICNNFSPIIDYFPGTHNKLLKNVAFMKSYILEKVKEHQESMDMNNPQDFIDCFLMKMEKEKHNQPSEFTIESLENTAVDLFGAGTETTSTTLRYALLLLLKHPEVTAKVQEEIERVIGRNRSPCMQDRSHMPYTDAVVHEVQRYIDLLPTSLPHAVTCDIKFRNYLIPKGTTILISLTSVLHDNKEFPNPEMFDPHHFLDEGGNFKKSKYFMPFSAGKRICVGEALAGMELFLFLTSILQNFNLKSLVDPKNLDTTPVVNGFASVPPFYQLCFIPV

Cytochrome P450 2C19 = Cytochrome P450 2C19 (Homo sapiens, UniProt P33261); assay: Inhibition of CYP2C19; format: ADME
Chain of Cytochrome P450 2C19 (P33261 whole entry): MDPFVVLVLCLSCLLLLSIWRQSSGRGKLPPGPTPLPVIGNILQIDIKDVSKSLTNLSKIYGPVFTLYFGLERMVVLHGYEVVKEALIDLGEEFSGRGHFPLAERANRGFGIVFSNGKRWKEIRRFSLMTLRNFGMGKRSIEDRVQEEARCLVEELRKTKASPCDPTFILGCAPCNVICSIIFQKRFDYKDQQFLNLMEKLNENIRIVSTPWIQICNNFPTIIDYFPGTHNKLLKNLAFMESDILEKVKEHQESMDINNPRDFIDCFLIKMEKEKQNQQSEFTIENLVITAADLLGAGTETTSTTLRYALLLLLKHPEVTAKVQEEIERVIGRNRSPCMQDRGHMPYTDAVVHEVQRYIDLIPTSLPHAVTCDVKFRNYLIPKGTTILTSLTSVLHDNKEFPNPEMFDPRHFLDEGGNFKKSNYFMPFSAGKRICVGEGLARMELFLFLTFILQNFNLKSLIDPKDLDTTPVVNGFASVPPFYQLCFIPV

Cytochrome P450 2D6 = Cytochrome P450 2D6 (Homo sapiens, UniProt P10635); assay: Inhibition of CYP2D6; format: ADME
Chain of Cytochrome P450 2D6 (P10635 whole entry): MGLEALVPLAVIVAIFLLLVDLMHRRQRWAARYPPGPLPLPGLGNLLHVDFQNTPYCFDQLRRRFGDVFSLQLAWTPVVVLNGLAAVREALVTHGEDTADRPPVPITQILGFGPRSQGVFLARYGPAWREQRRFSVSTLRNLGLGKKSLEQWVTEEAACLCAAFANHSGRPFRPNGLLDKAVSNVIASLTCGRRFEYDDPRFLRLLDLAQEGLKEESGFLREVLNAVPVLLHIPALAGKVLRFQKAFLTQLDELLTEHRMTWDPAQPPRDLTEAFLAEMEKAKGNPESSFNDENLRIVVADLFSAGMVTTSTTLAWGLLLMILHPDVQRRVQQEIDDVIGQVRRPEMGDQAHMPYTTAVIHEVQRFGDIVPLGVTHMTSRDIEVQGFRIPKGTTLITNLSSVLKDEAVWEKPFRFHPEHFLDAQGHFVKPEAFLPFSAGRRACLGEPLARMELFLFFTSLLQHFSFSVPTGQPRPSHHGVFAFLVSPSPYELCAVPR

Cytochrome P450 3A4 = Cytochrome P450 3A4 (Homo sapiens, UniProt P08684); assay: Inhibition of CYP3A4; format: ADME
Chain of Cytochrome P450 3A4 (P08684 whole entry): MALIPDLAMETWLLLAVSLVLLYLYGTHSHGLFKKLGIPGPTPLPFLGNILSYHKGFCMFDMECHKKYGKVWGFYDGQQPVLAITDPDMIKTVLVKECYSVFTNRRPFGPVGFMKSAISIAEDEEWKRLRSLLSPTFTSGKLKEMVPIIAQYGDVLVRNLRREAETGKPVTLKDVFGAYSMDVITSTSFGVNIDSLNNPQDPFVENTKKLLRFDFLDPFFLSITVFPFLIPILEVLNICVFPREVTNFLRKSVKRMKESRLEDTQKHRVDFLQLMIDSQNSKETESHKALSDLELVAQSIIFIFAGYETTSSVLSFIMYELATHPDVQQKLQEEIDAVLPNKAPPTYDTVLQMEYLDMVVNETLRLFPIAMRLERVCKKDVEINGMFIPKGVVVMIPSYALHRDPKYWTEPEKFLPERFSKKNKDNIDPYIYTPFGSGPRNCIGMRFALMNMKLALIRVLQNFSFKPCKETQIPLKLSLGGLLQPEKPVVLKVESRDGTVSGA

[6] = Dissociation constant, pKa of the compound; format: physicochemical
[7] = Percentage unbound in rat plasma; format: ADME, cell-free
[8] = Percentage unbound in dog plasma; format: ADME, cell-free, Canis lupus familiaris
[9] = Percentage unbound in human plasma; format: ADME, cell-free
[10] = Apparent permeability of the compound across apical to basolateral side in human Caco2 cells; format: ADME, cell-based; conditions: Caco-2
[11] = Apparent permeability of the compound across basolateral to apical side in human Caco2 cells; format: ADME, cell-based; conditions: Caco-2
Salmonella typhimurium = assay: Induction of genotoxicity in Salmonella typhimurium by Ames test; format: toxicity, organism-based; conditions: salmonella enterica subsp. enterica serovar typhimurium
[12] = Induction of genotoxicity in micronucleus by micronucleus test
[13] = Volume of distribution at steady state in rat at 1 mg/kg, iv and 1 mg/kg, po; format: ADME, organism-based; conditions: in vivo, read-out: Vdss
In short: (§1)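 Rats received 1 mg/kg IV as a solution in 10% EtOH/20% PEG400/70% PBS. A separate group received 1 mg/kg orally in methylcellulose in water.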

[14] = Half life in rat at 1 mg/kg, iv and 1 mg/kg, po; format: ADME, organism-based; conditions: in vivo; in short: as §1
[15] = Volume of distribution at steady state in dog at 0.5 mg/kg, iv and 3 mg/kg, po; format: ADME, organism-based, Canis lupus familiaris; conditions: in vivo, read-out: Vdss
In short: (§2)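 In dogs, the IV dose was 0.5 mg/kg in solution in 10% EtOH/20% PEG400/70% PBS. The oral dose was 3 mg/kg in methylcellulose in water.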

[16] = Half life in dog at 0.5 mg/kg, iv and 3 mg/kg, po; format: ADME, organism-based, Canis lupus familiaris; conditions: in vivo; in short: as §2
[17] = Clearance in dog at 0.5 mg/kg, iv and 3 mg/kg, po; format: ADME, organism-based, Canis lupus familiaris; conditions: in vivo; in short: as §2
[18] = Oral bioavailability in dog at 3 mg/kg; format: ADME, organism-based, Canis lupus familiaris; conditions: in vivo; in short: as §2
[19] = Clearance in rat at 1 mg/kg, iv and 1 mg/kg, po; format: ADME, organism-based; conditions: in vivo; in short: as §1
[20] = Oral bioavailability in rat at 1 mg/kg; format: ADME, organism-based; conditions: in vivo; in short: as §1
[21] = Intrinsic clearance in rat microsomes; format: ADME, Microsome
[22] = Intrinsic clearance in dog microsomes; format: ADME, Canis lupus familiaris, Microsome
[23] = Intrinsic clearance in human microsomes; format: ADME, Microsome
[24] = Plasma clearance in rat at 2 mg/kg, iv dosed in 20% PEG400/80% H2O; format: ADME, organism-based; set-up: dose 2 mg/kg, route intravenous
In short: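 Single IV dose of 2 mg/kg formulated in 20% PEG400/80% H2O. Plasma clearance was determined.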

[25] = Plasma clearance in dog; format: ADME, organism-based, Canis lupus familiaris
[26] = Oral bioavailability in dog at 5 mg/kg; format: ADME, organism-based, Canis lupus familiaris; conditions: in vivo
[27] = Fraction absorbed in dog at 5 mg/kg, po; format: ADME, organism-based, Canis lupus familiaris; set-up: dose 5 mg/kg, route oral; conditions: in vivo
[28] = Drug excretion in rat bile at 2 mg/kg, iv; format: ADME, organism-based; set-up: dose 2 mg/kg, route intravenous; conditions: read-out: Drug excretion
[29] = Drug excretion in rat urine at 2 mg/kg, iv; format: ADME, organism-based; set-up: dose 2 mg/kg, route intravenous; conditions: read-out: Drug excretion
[30] = Free intrinsic clearance in human microsomes; format: ADME, Microsome
[31] = Aqueous solubility of the compound; format: physicochemical; conditions: buffer

Compound: CN1CC[C@@H](NC(=O)Nc2cccc(C#N)c2)C[C@@H]1c1nc2ccccc2[nH]1
- IC50 (Protein smoothened): 72 nM
- Ratio IC50 [1]: > 50

Compound: CN1CC[C@@H](NC(=O)Nc2ccc(C#N)cc2)C[C@@H]1c1nc2ccccc2[nH]1 [GLASDEGIB]
- IC50 (Protein smoothened): 5 nM
- logD [2]: 2.48
- fraction unbound [3]: 0.57
- fraction unbound [4]: 0.54
- fraction unbound [5]: 0.61
- IC50 (Cytochrome P450 1A2): > 30 µM
- IC50 (Cytochrome P450 2C8): > 30 µM
- IC50 (Cytochrome P450 2C9): > 30 µM
- IC50 (Cytochrome P450 2C19): > 30 µM
- IC50 (Cytochrome P450 2D6): > 30 µM
- IC50 (Cytochrome P450 3A4): > 30 µM
- pKa [6]: 6
- fraction unbound [7]: 0.109
- fraction unbound [8]: 0.141
- fraction unbound [9]: 0.091
- Papp A→B [10]: 5.98 ×10⁻⁶ cm/s
- Papp B→A [11]: 15.6 ×10⁻⁶ cm/s
- Activity (Salmonella typhimurium): Non-toxic
- Activity [12]: Non-toxic
- Vd [13]: 4.8 L/kg
- half-life [14]: 84 min
- Vd [15]: 4.3 L/kg
- half-life [16]: 174 min
- clearance [17]: 3.9 mL/min/kg
- bioavailability [18]: 68%
- clearance [19]: 31 mL/min/kg
- bioavailability [20]: 33%
- CLint scaled [21]: 67 mL/min/kg
- CLint scaled [22]: < 14 mL/min/kg
- CLint scaled [23]: 6.3 mL/min/kg

Compound: CN1CC[C@@H](NC(=O)c2ccc3c(c2)OCCO3)C[C@@H]1c1nc2ccccc2[nH]1
- IC50 (Protein smoothened): 43 nM
- clearance [24]: > 70 mL/min/kg
- clearance [25]: 18 mL/min/kg
- bioavailability [26]: 33%
- Fa [27]: > 50%
- dose excreted [28]: < 5%
- dose excreted [29]: < 5%
- Ratio IC50 [1]: 9

Compound: COc1ccc(NC(=O)N[C@@H]2CCN(C)[C@@H](c3nc4ccccc4[nH]3)C2)cc1
- IC50 (Protein smoothened): 35 nM
- Ratio IC50 [1]: > 50

Compound: CN1CC[C@@H](NC(=O)Nc2ccc3c(c2)OCCO3)C[C@@H]1c1nc2ccccc2[nH]1
- IC50 (Protein smoothened): 45 nM
- Ratio IC50 [1]: > 50

Compound: O=C(Nc1cccc(-c2nc3ccccc3[nH]2)c1)c1ccc2c(c1)OCCO2
- IC50 (Protein smoothened): 5 nM
- CL free [30]: 314 µL/min/kg
- solubility [31]: 0.1 µg/mL (≈ 0.269 µM)
- clearance [24]: 25 mL/min/kg
- fraction unbound [7]: < 0.01
- fraction unbound [8]: < 0.01
- fraction unbound [9]: < 0.01
